Consider 11 compounds from ChEMBL document CHEMBL1135374, “New series of aryloxypropanolamines with both human beta(3)-adrenoceptor agonistic activity and free radical scavenging properties” (2002).

The species entered for test [1] is Bos taurus. Kind of test: Oxidation was assessed indirectly by measuring bovine serum albumin (BSA) thiol protection from the formation of thiobarbituric acid reactive substances (TBARs) by TBARs test at 10 uM. The format is functional.
Test [2] is filed under the species Bos taurus. Kind of test: Oxidation was assessed indirectly by measuring bovine serum albumin (BSA) thiol protection by using Ellman''s test at 500 uM. It is filed as functional. In a few lines:
(§1)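 Hydroxyl radicals from Fenton reaction (Fe2+/H2O2) oxidize BSA. Remaining thiols measured by Ellman's test. Compound present at the stated concentration. Reported as % protection relative to Trolox. Mean ± SEM of three experiments, ANOVA (p < 0.05).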
A general note: In Ellman's method for cholinesterases, released thiocholine reacts with DTNB.

For a further test, the system named is COS-7. Kind of test: CyclicAMP production in untransfected COS-7 cell control. It is filed as functional. In a few lines: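 Non-transfected COS-7 cells grown in DMEM/10% FBS at 37 °C, 5% CO2. Preincubated 30 min at 37 °C in serum-free DMEM/25 mM HEPES pH 7.5, then given 10 μM compound plus 0.24 mM IBMX and 0.1 μM propranolol for 20 min. cAMP in cold 5% TCA extract quantified by RIA, pmol/min/well.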

The species entered for test [3] is Bos taurus. Put plainly: Oxidation was assessed indirectly by measuring bovine serum albumin (BSA) thiol protection by using Ellman''s test at 1 mM. The format is functional. In a few lines:
as §1

Test [4] is filed under the species Bos taurus. Put plainly: Oxidation was assessed indirectly by measuring bovine serum albumin (BSA) thiol protection from the formation of thiobarbituric acid reactive substances (TBARs) by TBARs test at 100 uM. The format is functional.
Test [5] is filed under the species Bos taurus. Put plainly: Oxidation was assessed indirectly by measuring bovine serum albumin (BSA) thiol protection from the formation of thiobarbituric acid reactive substances (TBARs) by TBARs test at 500 uM. The format is functional. A digest of the protocol:
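Plasma lipid peroxidation induced by Fenton-generated hydroxyl radicals (Fe2+/H2O2), with compound at the stated concentration. Thiobarbituric acid reactive substances quantified. Expressed as % protection relative to Trolox. Mean ± SEM, three experiments, ANOVA (p < 0.05).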

Test [6] is filed under the species Bos taurus. Kind of test: Oxidation was assessed indirectly by measuring bovine serum albumin(BSA) thiol protection from the formation of thiobarbituric acid reactive substances (TBARs) by TBARs test at 500 uM. It is filed as functional.
For test [7], the species on record is Bos taurus. Put plainly: Oxidation was assessed indirectly by measuring bovine serum albumin(BSA) thiol protection from the formation of thiobarbituric acid reactive substances (TBARs) by TBARs test at 100 uM. The format is functional.
The species named for test [8] is Bos taurus. Put plainly: Oxidation was assessed indirectly by measuring bovine serum albumin thiol protection by using Ellman''s test at 1 mM. It is filed as functional. A digest of the protocol: as §1
Test [9] is filed under the species Bos taurus. Kind of test: Oxidation was assessed indirectly by measuring bovine serum albumin thiol protection by using Ellman''s test at 500 uM. The format is functional. In a few lines: as §1
The target of test [10] is Beta-3 adrenergic receptor (Homo sapiens) (UniProt P13945). Put plainly: Beta adrenergic activity as cAMP production in human Beta3 adrenergic receptor expressing COS-7 cells with propranolol. The format is functional, cell-based. In a few lines:
(§2)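 COS-7 cells in DMEM/10% FBS at 37 °C, 5% CO2, lipofected with human β3-receptor plasmid at 70-80% confluence, then grown 24 h. Cells preincubated 30 min at 37 °C in serum-free DMEM/25 mM HEPES pH 7.5, then exposed 20 min to 10 μM compound with 0.24 mM IBMX, with or without 0.1 μM propranolol. cAMP in TCA extract measured by RIA, expressed as pmol/min/well.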
(Changes in cAMP serve as a functional read-out for many G protein-coupled receptors.)

For test [11] the target is unchanged. Kind of test: Beta adrenergic activity was determined by measuring cAMP production on human Beta3 adrenergic transfected COS-7 cells. It is filed as functional, cell-based. A digest of the protocol: as §2
Test [12] is filed under the species Bos taurus. Put plainly: Oxidation was assessed indirectly by measuring bovine serum albumin(BSA) thiol protection from the formation of thiobarbituric acid reactive substances (TBARs) by TBARs test at 10 uM. The format is functional.

Chain of Beta-3 adrenergic receptor (Homo sapiens) (P13945 whole entry, looked up): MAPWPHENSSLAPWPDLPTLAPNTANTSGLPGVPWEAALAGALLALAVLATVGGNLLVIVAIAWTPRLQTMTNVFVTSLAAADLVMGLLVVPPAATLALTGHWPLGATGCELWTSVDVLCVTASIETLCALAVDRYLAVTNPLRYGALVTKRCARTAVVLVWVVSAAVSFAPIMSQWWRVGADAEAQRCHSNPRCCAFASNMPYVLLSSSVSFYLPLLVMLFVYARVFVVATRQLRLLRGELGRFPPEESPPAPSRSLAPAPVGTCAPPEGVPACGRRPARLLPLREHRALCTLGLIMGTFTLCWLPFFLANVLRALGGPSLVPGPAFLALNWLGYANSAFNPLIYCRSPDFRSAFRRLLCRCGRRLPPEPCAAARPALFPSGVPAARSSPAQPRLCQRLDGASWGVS

Take `CC(C)(C)c1cc(CCCOc2ccc(NCC(O)COc3cccc4ncccc34)cc2)cc(C(C)(C)C)c1O` (stereo not given): the Protection in the test listed under Bos taurus [1] worked out at 30.3%; in the test filed under Bos taurus [2], 47.3%; in the test listed under Bos taurus [3] it was 120.3%; in the test filed under Bos taurus [4], 33.3%; in the test listed under Bos taurus [5], 50.4%. Besides, in the test with COS-7, the cAMP production came to 21.6 pmol/min/well.
With `Cc1c(C)c2c(c(C)c1O)CCC(C)(C(=O)O)O2` (stereo not given) [TROLOX], the Protection in the test filed under Bos taurus [1] is recorded as -21.4%; in the test filed under Bos taurus [6] it was 64.8%; in the test listed under Bos taurus [7], 7.6%; in the test filed under Bos taurus [8], 75.2%; in the test listed under Bos taurus [9] it was 31.4%.
On to `CC(C)(C)c1cc(CCCOc2ccc(NCC(O)COc3ccc4ccncc4c3)cc2)cc(C(C)(C)C)c1O` (stereo not given), for which the cAMP production with COS-7 was found to be 26.9 pmol/min/well. This compound also came in with a cAMP production (pM min-1 well-1) in test [10] of 23.9.
Consider `CC(C)(C)c1cc(CCCOc2ccc(NCC(O)COc3cccc4cnccc34)cc2)cc(C(C)(C)C)c1O` (stereo not given), for which the Protection stood at 43.6% in the test filed under Bos taurus [1], 32.8% in the test filed under Bos taurus [4] and 49.3% in the test listed under Bos taurus [5]. For the same compound, the cAMP production (pM min-1 well-1) in test [11] is 130; in [10], 76.3. The compound further displayed a cAMP production in the test with COS-7 of 24.9 pmol/min/well.
With `Cc1c(C)c2c(c(C)c1O)CCC(C)(COc1ccc(NCC(O)COc3cccc4cnccc34)cc1)O2` (stereo not given), the Protection in the test listed under Bos taurus [1] came to 39.4%; in the test filed under Bos taurus [8] it was 115.2%; in the test filed under Bos taurus [4] it was 49.3%; in the test filed under Bos taurus [9], 54.8%; in the test filed under Bos taurus [5] it was 94.4%. For the same compound, the cAMP production (pM min-1 well-1) in test [11] stood at 142; in [10], 41.6. Also, the cAMP production in the test on COS-7 was 28.7 pmol/min/well.
As to `Cc1c(C)c2c(c(C)c1O)CCC(C)(COc1ccc(NCC(O)COc3cccc4[nH]c5ccccc5c34)cc1)O2` (stereo not given), the cAMP production with COS-7 stood at 31.5 pmol/min/well. Further, in test [10], the cAMP production (pM min-1 well-1) stood at 22.3.
As for `CC(C)(C)c1cc(CCCOc2ccc(NCC(O)COc3ccc4cccnc4c3)cc2)cc(C(C)(C)C)c1O` (stereo not given), the cAMP production (pM min-1 well-1) in test [11] worked out at 97.4; in [10], 21.4. This compound also showed a cAMP production in the test on COS-7 of 23.3 pmol/min/well.
Regarding `Cc1c(C)c2c(c(C)c1O)CCC(C)(COc1ccc(NCC(O)COc3cccc4ncccc34)cc1)O2` (stereo not given), the Protection is listed as 78.2% in the test listed under Bos taurus [6]; 64.6% in the test listed under Bos taurus [7]; 82.9% in the test filed under Bos taurus [8]; 49.2% in the test filed under Bos taurus [9]; 37.8% in the test listed under Bos taurus [12]. Besides, the cAMP production (pM min-1 well-1) in test [11] came out at 103; in test [10], 28.6. This compound came in with a cAMP production in the test with COS-7 of 26.8 pmol/min/well.
Take `Cc1c(C)c2c(c(C)c1O)CCC(C)(COc1ccc(NCC(O)COc3ccc4ccncc4c3)cc1)O2` (stereo not given): the cAMP production with COS-7 was 33 pmol/min/well. The compound further gave a cAMP production (pM min-1 well-1) in [10] of 33.2.
`COc1ccccc1OCCNCC(O)COc1cccc2[nH]c3ccccc3c12` (stereo not given) [CARVEDILOL]: the Protection in the test filed under Bos taurus [1] was 1%; in the test filed under Bos taurus [6] it was 6.2%; in the test listed under Bos taurus [7], -0.6%; in the test filed under Bos taurus [8], -88.6%; in the test listed under Bos taurus [9] it was 20%.
For the compound `Cc1c(C)c2c(c(C)c1O)CCC(C)(COc1ccc(NCC(O)COc3cccc4[nH]c5ncccc5c34)cc1)O2` (stereo not given), the Protection was determined as 44.3% in the test filed under Bos taurus [1], 53.6% in the test listed under Bos taurus [4] and 75.5% in the test filed under Bos taurus [5].
